The record followed here is ChEMBL document CHEMBL3098107, “Synthesis of novel 2-cyano substituted glycyrrhetinic acid derivatives as inhibitors of cancer cells growth and NO production in LPS-activated J-774 cells” (Bioorg Med Chem, 2014).

Series [1] concerns J774. The experiment in a line: Antiinflammatory activity in mouse J774 cells assessed as inhibition of LPS-induced NO production after 24 hrs by Griess method. It is filed as functional, cell-based. Conditions: J774, 24 h. In general terms: The Griess reaction detects nitrite, a stable product of nitric oxide.
In series [2] the test system is J774. The series can be described thus: Cytotoxicity against mouse J774 cells assessed as cell survival after 24 hrs by MTT assay. The series is classed as cell-based. The conditions noted are these: J774, 24 h. A digest of the protocol:
(§1)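 Cells in log phase, in DMEM with 10% heat-inactivated FBS, seeded in triplicate. After 24 h adherence, they were exposed to graded doses for 24 h, then to MTT for 3 h. Formazan was dissolved in DMSO and read at 570 nm. IC50 is the concentration giving 50% survival. Three independent experiments, mean ± SEM.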
For orientation: Tetrazolium dyes change colour on reduction, which living cells bring about.

Series [3] has as its system J774. The series can be described thus: Selectivity index, ratio of IC50 for mouse J774 cells to IC50 for human KB-3-1 cells. The series is classed as functional. A digest of the protocol:
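SI is the IC50 from the J-774 MTT assay divided by the IC50 from the KB-3-1 MTT assay, with both IC50 values from the 24 h assays.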

Series [4] can be described thus: Cytotoxicity against human KB-3-1 cells assessed as cell survival after 24 hrs by MTT assay. It is filed as functional, cell-based. Conditions: KB 3-1, 24 h. A digest of the protocol:
as §1

A short description of series [5]: Solubility of the compound in DMSO. It is filed as physicochemical.

Each structure is given as a SMILES string.

With `COC(=O)[C@@]1(C)CC[C@]2(C)CC[C@]3(C)[C@H](C(=O)C[C@@H]4[C@@]5(C)CC[C@H](O)C(C)(C)[C@@H]5CC[C@]43C)[C@@H]2C1`, the figures for the IC50 (in the series on J774 [1]; with J774 [2]; in series [4]) were 59.4 µM, 56.1 µM and 6.8 µM, respectively. Besides, in the series with J774 [3], the “Ratio IC50” value was found to be 8.3.
As for `COC(=O)[C@@]1(C)CC[C@]2(C)CC[C@]3(C)C(=CC(=O)[C@@H]4[C@@]5(C)CC[C@H](O)C(C)(C)[C@@H]5CC[C@]43C)[C@@H]2C1`, the 50% inhibitory concentration (IC50) (in the series on J774 [1]; in the series on J774 [2]; in series [4]) was above 100 µM each time.
As to `COC(=O)[C@]1(C)C=C2C3=CC(=O)[C@@H]4[C@@]5(C)C=C(C#N)C(=O)C(C)(C)[C@@H]5CC[C@@]4(C)[C@]3(C)CC[C@@]2(C)CC1`, the IC50 in the series on J774 [1] was 5.6 µM; in the series with J774 [2], 7 µM; in series [4], 4 µM. Also, the “Ratio IC50” value in the series on J774 [3] came to 1.8.
Turning to `COc1ccc2c(c1)c(CC(=O)O)c(C)n2C(=O)c1ccc(Cl)cc1` [INDOMETHACIN], the IC50 in the series with J774 [1] was 29.6 µM; in the series with J774 [2] it was above 100 µM.
The matching figures for `COC(=O)[C@]1(C)C=C2C3=CC(=O)[C@@H]4[C@@]5(C)CCC(=O)C(C)(C)[C@@H]5CC[C@@]4(C)[C@]3(C)CC[C@@]2(C)CC1`: 16.3 µM and 20.1 µM.
The matching figures for `COC(=O)[C@]1(C)C=C2C3=CC(=O)[C@@H]4[C@@]5(C)C/C(=C/O)C(=O)C(C)(C)[C@@H]5CC[C@@]4(C)[C@]3(C)CC[C@@]2(C)CC1`: 14.5 µM and 13.4 µM.
As to `COC(=O)[C@@]1(C)CC[C@]2(C)CC[C@]3(C)C(=CC[C@@H]4[C@@]5(C)CC(C#N)=C(O)C(C)(C)[C@@H]5CC[C@]43C)[C@@H]2C1`, the results for the IC50 (in the series with J774 [1]; with J774 [2]; in series [4]) were 8 µM, above 100 µM and 80 µM, respectively. Besides, the “Ratio IC50” value in the series with J774 [3] was above 1.3.
Take `COC(=O)[C@@]1(C)CC[C@]2(C)CC[C@]3(C)C(=CC[C@@H]4[C@@]5(C)Cc6cnoc6C(C)(C)[C@@H]5CC[C@]43C)[C@@H]2C1`: the IC50 with J774 [1] was 12.4 µM; in the series on J774 [2], above 100 µM; in series [4], above 100 µM.
`COC(=O)[C@@]1(C)CC[C@]2(C)CC[C@]3(C)C(=CC[C@@H]4[C@@]5(C)CCC(=O)C(C)(C)[C@@H]5CC[C@]43C)[C@@H]2C1`: the solubility result in series [5] is given as “Insoluble”.
In the case of `COC(=O)[C@@]1(C)CC[C@]2(C)CC[C@]3(C)C(=CC[C@@H]4[C@@]5(C)C=C(C#N)C(=O)C(C)(C)[C@@H]5CC[C@]43C)[C@@H]2C1`, the solubility entry in series [5] is reported as “Insoluble”.
In the case of `COC(=O)[C@@]1(C)CC[C@]2(C)CC[C@]3(C)C(=CC[C@@H]4[C@@]5(C)C/C(=C\O)C(=O)C(C)(C)[C@@H]5CC[C@]43C)[C@@H]2C1`, the IC50 in the series with J774 [1] was 10.5 µM; with J774 [2], above 100 µM; in series [4], 40 µM. Further, the “Ratio IC50” value with J774 [3] is above 2.5.
On to `COC(=O)[C@]1(C)C=C2C3=CC(=O)[C@@H]4[C@@]5(C)CC[C@H](O)C(C)(C)[C@@H]5CC[C@@]4(C)[C@]3(C)CC[C@@]2(C)CC1`, for which the IC50 in the series with J774 [1] and with J774 [2] was above 100 µM each time.
With `COC(=O)[C@@]1(C)CC[C@]2(C)CC[C@]3(C)C(=CC(=O)[C@@H]4[C@@]5(C)C=C(C#N)C(=O)C(C)(C)[C@@H]5CC[C@]43C)[C@@H]2C1`, the values for the half-maximal inhibitory concentration (IC50) (in the series with J774 [1]; with J774 [2]; in series [4]) were 2 µM, above 100 µM and 20 µM, respectively. Besides, in the series on J774 [3], the “Ratio IC50” value was above 5.
With `COC(=O)[C@@]1(C)CC[C@]2(C)CC[C@]3(C)[C@H](C(=O)C[C@@H]4[C@@]5(C)CCC(=O)C(C)(C)[C@@H]5CC[C@]43C)[C@@H]2C1`, the IC50 in the series on J774 [1] was 23.4 µM; in the series on J774 [2], above 100 µM; in series [4], 25.2 µM. Besides, the “Ratio IC50” value in the series on J774 [3] is listed as above 3.9.
On to `COC(=O)[C@@]1(C)CC[C@]2(C)CC[C@]3(C)C(=CC[C@@H]4[C@@]5(C)CC[C@H](O)C(C)(C)[C@@H]5CC[C@]43C)[C@@H]2C1`, for which, in series [5], the solubility result is listed as “Insoluble”.
On to `COC(=O)[C@@]1(C)CC[C@]2(C)CC[C@]3(C)[C@H](C(=O)C[C@@H]4[C@@]5(C)C=C(C#N)C(=O)C(C)(C)[C@@H]5CC[C@]43C)[C@@H]2C1`, for which the IC50 was 2.8 µM with J774 [1], above 100 µM in the series on J774 [2] and 5.5 µM in series [4]. In addition, in the series on J774 [3], the “Ratio IC50” value is on record as above 18.2.
Consider `COC(=O)[C@@]1(C)CC[C@]2(C)CC[C@]3(C)[C@H](C(=O)C=C4[C@@]5(C)C=C(C#N)C(=O)C(C)(C)[C@@H]5CC[C@]43C)[C@@H]2C1`, for which the IC50 was 0.11 µM in the series on J774 [1], 3.32 µM in the series with J774 [2] and 0.3 µM in series [4]. In addition, in the series with J774 [3], the “Ratio IC50” value is 11.

Broadly, the IC50 is the point on the concentration scale where inhibition reaches its midpoint.
